Values after ≈ are worked out from the molar mass of the structure shown. Active and inactive are the calls of the source. The rule behind the calls is not given here.
Key:
[1] = Selectivity index, ratio of IC50 for human HeLa cells to MIC for metronidazole resistant Trichomonas vaginalis ATCC 50143; format: toxicity, cell-based; settings: read-out: Selectivity Index
Outline: (§1)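 SI is HeLa IC50 divided by parasite MIC. HeLa cells seeded at 2 × 10⁴/well in triplicate in DMEM with 10% FCS, 24 h at 37 °C in 5% CO2. Medium then replaced with compound dilutions (0.05% DMSO controls) for 24 h. Viability by MTT read at OD540; IC50 is the concentration killing 50% of cells. MIC from 48 h trypan blue parasite killing in TYM.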

[2] = Cytotoxicity against human HeLa cells after 24 hrs by MTT assay; format: toxicity, cell-based
Outline: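 HeLa cells seeded at 2 × 10⁴ per well in DMEM with 10% FCS, in triplicate, and held 24 h at 37 °C in 5% CO₂. Exposed to compound dilutions for 24 h; controls received 0.05% DMSO. MTT in PBS pH 7.4 added, formazan dissolved in DMSO, OD540 read. IC50 taken as the concentration killing 50% of cells.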

Trichomonas vaginalis [3] = assay: Antiparasitic activity against metronidazole resistant Trichomonas vaginalis ATCC 50143 after 48 hrs by trypan blue exclusion assay; format: functional; settings: ATCC 50143, 48 h
Outline: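 T. vaginalis trophozoites ([…]), log phase, grown in TYM with 10% FCS, vitamin mix and penicillin/streptomycin at 37 °C. Test agents from DMSO stocks serially diluted in TYM; DMSO/TYM vehicle controls. Anaerobic incubation at 37 °C with microscopic viability checks from 3 to 48 h by trypan blue exclusion. MIC is the lowest concentration killing all cells by 48 h. Repeated three times.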

Trichomonas vaginalis [4] = assay: Antiparasitic activity against metronidazole sensitive Trichomonas vaginalis ATCC 33592 after 48 hrs by trypan blue exclusion assay; format: functional; settings: ATCC 33592, 48 h
Trichomonas vaginalis [5] = assay: Potency index, ratio of metronidazole MIC to compound MIC for metronidazole sensitive Trichomonas vaginalis ATCC 33592; format: functional
Trichomonas vaginalis [6] = assay: Potency index, ratio of metronidazole MIC to compound MIC for metronidazole resistant Trichomonas vaginalis ATCC 50143; format: functional
[7] = Selectivity index, ratio of IC50 for human HeLa cells to MIC for metronidazole sensitive Trichomonas vaginalis ATCC 33592; format: toxicity, cell-based; settings: read-out: Selectivity Index; outline: as §1
Trichomonas vaginalis [8] = assay: Antiparasitic activity against Trichomonas vaginalis in po dosed mouse assessed as size of abscess at 100 mg/kg, po administered daily for 5 days measured 5 days post last dose (reference value: 120 mm'2); format: functional
Outline: (§2)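 Six-week-old mice inoculated subcutaneously in the left hind flank with 50 µL of 2 × 10⁶ saline-washed trophozoites/mL grown in TYM. Abscess confirmed by palpation at day 7 and by fine-needle biopsy. Oral dosing in gum acacia at 50 or 100 mg/kg daily; controls received vehicle. Abscess size measured longitudinally each day and area calculated; n = 3 per group.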

Trichomonas vaginalis [9] = assay: Antiparasitic activity against Trichomonas vaginalis in po dosed mouse assessed as size of abscess at 50 mg/kg, po administered daily for 5 days measured 5 days post last dose (reference value: 120 mm'2); format: functional; outline: as §2
[10] = Cmax in Sprague Dawley rat at 50 mg/kg, po; format: ADME, organism-based; parameters: dose 50 mg/kg, route oral; settings: in vivo
Outline: (§3)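 Overnight-fasted (12–16 h) rats, n = 4 per time point, given a single oral dose of 50 mg/kg as a 12.5 mg/mL suspension in 1% w/v gum acacia and water. Blood sampled at set times up to 24 h; serum stored at −80 °C. Analysis by LC-MS/MS in positive-ion MRM mode with phenacetin as internal standard; parameters derived by non-compartmental analysis. Values are means of four rats.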

Trichomonas vaginalis [11] = assay: Antiparasitic activity against Trichomonas vaginalis assessed as decrease in parasite free thiol levels at MIC after 24 hrs by fluorometric thiol detector-based fluorescence microscopic method; format: functional
Outline: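 Cells pelleted (700 × g, 10 min, 4 °C), washed 2–3 times in PBS, then stained 5 min in the dark with fluorometric thiol detector (pre-diluted 100×). Imaged by epifluorescence microscopy, UV-1A filter, with equal exposure times for all samples.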

[12] = Half life in Sprague Dawley rat at 50 mg/kg, po; format: ADME, organism-based; settings: in vivo; outline: as §3
[13] = Tmax in Sprague Dawley rat at 50 mg/kg, po; format: ADME, organism-based; settings: in vivo; outline: as §3
Trichomonas vaginalis [14] = assay: Antiparasitic activity against Trichomonas vaginalis in po dosed mouse assessed as size of abscess at 100 mg/kg, po administered daily for 7 days measured 7 days post last dose (reference value: 113 mm'2); format: functional; outline: as §2
[15] = Clearance in Sprague Dawley rat at 50 mg/kg, po; format: ADME, organism-based; settings: in vivo; outline: as §3
[16] = AUClast in Sprague Dawley rat at 50 mg/kg, po; format: ADME, organism-based; parameters: dose 50 mg/kg, route oral, time 0 - last; settings: in vivo; outline: as §3
[17] = Volume of distribution at steady state in Sprague Dawley rat at 50 mg/kg, po; format: ADME, organism-based; settings: in vivo; outline: as §3
Trichomonas vaginalis [18] = assay: Antiparasitic activity against Trichomonas vaginalis in po dosed mouse assessed as size of abscess at 50 mg/kg, po administered daily for 7 days measured 7 days post last dose (reference value: 113 mm'2); format: functional; outline: as §2

Row | SMILES | selectivity ratio [1] | IC50 at 24 h [2] | MIC (Trichomonas vaginalis [3]) | MIC (Trichomonas vaginalis [4]) | Ratio (Trichomonas vaginalis [5]) | Ratio (Trichomonas vaginalis [6]) | selectivity ratio [7] | Activity (Trichomonas vaginalis [8]) | Activity (Trichomonas vaginalis [9]) | Cmax [10] | Activity (Trichomonas vaginalis [11]) | half-life [12] | Tmax [13] | Activity (Trichomonas vaginalis [14]) | CL [15] | AUClast [16] | Vdss [17] | Activity (Trichomonas vaginalis [18])
1 | Cc1ncc([N+](=O)[O-])n1CC(O)CSC(=S)N1CCN(c2ccccc2F)CC1 (racemic) | 56 | 3240 µM | 56.9 µM (≈ 25 µg/mL) | 14.2 µM (≈ 6.25 µg/mL) | <=2.4 | <=12.7 | 227 |  |  |  |  |  |  |  |  |  |  | 
2 | CCN1CCN(CC(O)Cn2c([N+](=O)[O-])cnc2C)CC1 (racemic) | 47 | 4940 µM | 105 µM (≈ 31.3 µg/mL) | 12.1 µM (≈ 3.6 µg/mL) | <=2.4 | <=12.7 | 407 |  |  |  |  |  |  |  |  |  |  | 
3 | Cc1ncc([N+](=O)[O-])n1CC(O)Cn1ccnn1 (racemic) | > 50 | > 5000 µM | 99.2 µM (≈ 25 µg/mL) | 12.4 µM (≈ 3.12 µg/mL) | <=2.4 | <=12.7 | > 416 |  |  |  |  |  |  |  |  |  |  | 
4 | Cc1ncc([N+](=O)[O-])n1CC(O)CN1CCN(c2cccc(Cl)c2Cl)CC1 (racemic) | > 33 | > 5000 µM | 151 µM (≈ 62.5 µg/mL) | 18.9 µM (≈ 7.81 µg/mL) | <=2.4 | <=12.7 | > 265 |  |  |  |  |  |  |  |  |  |  | 
5 | Cc1ncc([N+](=O)[O-])n1CC(O)CSC(=S)N1CCN(C(=O)OC(C)(C)C)CC1 (racemic) | 9 | 689 µM | 70.2 µM (≈ 31.3 µg/mL) | 17.6 µM (≈ 7.82 µg/mL) | <=2.4 | <=12.7 | 39 |  |  |  |  |  |  |  |  |  |  | 
6 | Cc1ncc([N+](=O)[O-])n1CC(O)CSC(=S)N1CCN(c2cccc(Cl)c2Cl)CC1 (racemic) | 7 | 1000 µM | 128 µM (≈ 62.7 µg/mL) | 16 µM (≈ 7.83 µg/mL) | <=2.4 | <=12.7 | 62 |  |  |  |  |  |  |  |  |  |  | 
7 | CCCCN1CCN(C(=S)SCC(O)Cn2c([N+](=O)[O-])cnc2C)CC1 (racemic) | 61 | 1910 µM | 31.2 µM (≈ 12.5 µg/mL) | 15.6 µM (≈ 6.26 µg/mL) | <=2.4 | <=12.7 | 122 |  |  |  |  |  |  |  |  |  |  | 
8 | Cc1ncc([N+](=O)[O-])n1CC(O)CSC(=S)N1CCCC(C)C1 (racemic) | 8 | 609 µM | 69.8 µM (≈ 25 µg/mL) | 17.4 µM (≈ 6.26 µg/mL) | <=2.4 | 2.5 - 12.6 | 35 |  |  |  |  |  |  |  |  |  |  | 
9 | Cc1ncc([N+](=O)[O-])n1CC(O)CN1CCN(c2ccccn2)CC1 (racemic) | 25 | 1830 µM | 72.2 µM (≈ 25 µg/mL) | 18.1 µM (≈ 6.26 µg/mL) | <=2.4 | <=12.7 | 101 |  |  |  |  |  |  |  |  |  |  | 
10 | Cc1ncc([N+](=O)[O-])n1CC(O)CSC(=S)N1CCN(c2cccc(Cl)c2)CC1 (racemic) | 15 | 1080 µM | 68.7 µM (≈ 31.3 µg/mL) | 17.2 µM (≈ 7.82 µg/mL) | <=2.4 | <=12.7 | 62 |  |  |  |  |  |  |  |  |  |  | 
11 | Cc1ncc([N+](=O)[O-])n1CC(O)CSC(=S)N1CCC(C)CC1 (racemic) | 26 | 1820 µM | 69.8 µM (≈ 25 µg/mL) | 17.4 µM (≈ 6.26 µg/mL) | <=2.4 | 2.5 - 12.6 | 104 |  |  |  |  |  |  |  |  |  |  | 
12 | Cc1ncc([N+](=O)[O-])n1CC(O)CSC(=S)N1CCC(Cc2ccccc2)CC1 (racemic) | 45 | 1320 µM | 28.8 µM (≈ 12.5 µg/mL) | 14.4 µM (≈ 6.26 µg/mL) | <=2.4 | 2.5 - 12.6 | 91 |  |  |  |  |  |  |  |  |  |  | 
13 | Cc1ncc([N+](=O)[O-])n1CC(O)CSC(=S)N1CCN(c2ccccc2)CC1 (racemic) | > 135 | > 5000 µM | 37.1 µM (≈ 15.6 µg/mL) | 8.55 µM (≈ 3.6 µg/mL) | 2.4 | <=12.7 | > 584 | 1 - 5 mm2 | 1 - 5 mm2 | 35.2 ng/mL | Active | 5 h | 4 h | 0.785 mm2 | 272 mL/min/kg | 149.1 ng·h/mL | 80.6 L/kg | 1.55 mm2
14 | CCOC(=O)N1CCN(CC(O)Cn2c([N+](=O)[O-])cnc2C)CC1 (racemic) | 40 | 3670 µM | 91.6 µM (≈ 31.3 µg/mL) | 22.9 µM (≈ 7.82 µg/mL) |  | <=12.7 | 160 |  |  |  |  |  |  |  |  |  |  | 
15 | Cc1ncc([N+](=O)[O-])n1CCO [METRONIDAZOLE] | > 13 | > 5000 µM | 365 µM (≈ 62.6 µg/mL) | 21.1 µM (≈ 3.6 µg/mL) |  |  | > 238 |  | 1 - 5 mm2 |  |  |  |  |  |  |  |  | 1.57 mm2
16 | Cc1ncc([N+](=O)[O-])n1CC(O)Cn1nccn1 (racemic) | > 102 | > 5000 µM | 49.6 µM (≈ 12.5 µg/mL) | 31 µM (≈ 7.82 µg/mL) |  | <=12.7 | > 161 |  |  |  |  |  |  |  |  |  |  | 
17 | COc1ccccc1N1CCN(C(=S)SCC(O)Cn2c([N+](=O)[O-])cnc2C)CC1 (racemic) | > 90 | > 5000 µM | 55.4 µM (≈ 25 µg/mL) | 27.7 µM (≈ 12.5 µg/mL) |  | <=12.7 | > 185 |  |  |  |  |  |  |  |  |  |  | 
18 | CCOC(=O)N1CCN(C(=S)SCC(O)Cn2c([N+](=O)[O-])cnc2C)CC1 (racemic) | 26 | 1610 µM | 60 µM (≈ 25 µg/mL) | 15 µM (≈ 6.25 µg/mL) | <=2.4 | <=12.7 | 107 |  |  |  |  |  |  |  |  |  |  | 
19 | Cc1nc([N+](=O)[O-])cn1CC(O)Cn1c([N+](=O)[O-])cnc1C (racemic) | 43 | 4350 µM | 101 µM (≈ 31.3 µg/mL) | 50.4 µM (≈ 15.6 µg/mL) |  | <=12.7 | 86 |  |  |  |  |  |  |  |  |  |  | 
20 | Cc1ncc([N+](=O)[O-])n1CC(O)CSC(=S)N(C)C (racemic) | > 61 | > 5000 µM | 82.2 µM (≈ 25 µg/mL) | 20.6 µM (≈ 6.26 µg/mL) |  | <=12.7 | > 243 |  |  |  |  |  |  |  |  |  |  | 
21 | Cc1ncc([N+](=O)[O-])n1CC(O)Cn1cnc2ccccc21 (racemic) | 54 | 4530 µM | 83 µM (≈ 25 µg/mL) | 25.9 µM (≈ 7.82 µg/mL) |  | <=12.7 | 181 |  |  |  |  |  |  |  |  |  |  | 
22 | COc1ccccc1N1CCN(CC(O)Cn2c([N+](=O)[O-])cnc2C)CC1 (racemic) | 33 | 4390 µM | 133 µM (≈ 50.1 µg/mL) | 33.3 µM (≈ 12.5 µg/mL) |  | <=12.7 | 131 |  |  |  |  |  |  |  |  |  |  | 
23 | CCN(CC)C(=S)SCC(O)Cn1c([N+](=O)[O-])cnc1C (racemic) | 32 | 2460 µM | 75.3 µM (≈ 25 µg/mL) | 37.6 µM (≈ 12.5 µg/mL) |  | <=12.7 | 65 |  |  |  |  |  |  |  |  |  |  | 
